Experimental data published in ChEMBL document CHEMBL4689842, “EUbOPEN Chemogenomics Library wave 1” (2021).

Tested on: HEK-293T
Assay: Multiplex assay against HEK293T;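 as to Population Tubulin-Different-Phenotype (%): share of the cells with healthy nuclei that show this phenotype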
Assay type: toxicity, cell-based
Details: human
Summary of the method: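 Phenotypes for tubulin, mitochondrial mass and membrane permeability are expressed as per cents of healthy-nucleus cells. Cells were stained live at seeding with Hoechst33342, BioTracker Green Microtubule Cytoskeleton Dye, MitoTracker Red and Annexin V Alexa Fluor 680, then imaged after compound addition on a CQ1 microscope at 37°C and 5% CO2. Machine-learning gating in CellPathfinder separated Hoechst high-intensity objects from normal cells, divided normal cells by nuclear state (healthy, pyknosed, fragmented) and divided pyknosed cells into mitotic or apoptotic.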

[1] = 12 h, 1 µM, compound concentration 1 uM, replicate 1
[2] = 12 h, 1 µM, compound concentration 1 uM, replicate 2
[3] = 12 h, 10 µM, compound concentration 10 uM, replicate 1
[4] = 12 h, 10 µM, compound concentration 10 uM, replicate 2
[5] = 24 h, 1 µM, compound concentration 1 uM, replicate 1
[6] = 24 h, 1 µM, compound concentration 1 uM, replicate 2
[7] = 24 h, 10 µM, compound concentration 10 uM, replicate 1
[8] = 24 h, 10 µM, compound concentration 10 uM, replicate 2

## C=CC(=O)Nc1cccc(Sc2nc(Nc3ccc(N4CCN(C)CC4)cc3)ncc2Cl)c1
[1]
  Population Apoptotic (%): 33%
  Population Fragmented Nuclei (%): 28%
  Population Healthy Nuclei (%): 14%
  Population Hoechst High Intensity Objects (%): 16%
  Population Membrane Permeable-Phenotype (%): 22%
  Population Mitochondria Different-Phenotype (%): 15%
  Population Mitotic Cells (%): 66%
  Population Normal (%): 83%
  Population Pyknosed Nuclei (%): 57%
  Population Tubulin-Different-Phenotype (%): 58%
  Total Cell Count: 748
[2]
  Population Apoptotic (%): 20%
  Population Fragmented Nuclei (%): 4%
  Population Healthy Nuclei (%): 64%
  Population Hoechst High Intensity Objects (%): 10%
  Population Membrane Permeable-Phenotype (%): 7%
  Population Mitochondria Different-Phenotype (%): 44%
  Population Mitotic Cells (%): 79%
  Population Normal (%): 89%
  Population Pyknosed Nuclei (%): 30%
  Population Tubulin-Different-Phenotype (%): 98%
  Total Cell Count: 1010
[3]
  Population Apoptotic (%): 21%
  Population Fragmented Nuclei (%): 26%
  Population Healthy Nuclei (%): 38%
  Population Hoechst High Intensity Objects (%): 21%
  Population Membrane Permeable-Phenotype (%): 10%
  Population Mitochondria Different-Phenotype (%): 13%
  Population Mitotic Cells (%): 78%
  Population Normal (%): 78%
  Population Pyknosed Nuclei (%): 35%
  Population Tubulin-Different-Phenotype (%): 14%
  Total Cell Count: 476
[4]
  Population Apoptotic (%): 6%
  Population Fragmented Nuclei (%): 7%
  Population Healthy Nuclei (%): 84%
  Population Hoechst High Intensity Objects (%): 3%
  Population Membrane Permeable-Phenotype (%): 5%
  Population Mitochondria Different-Phenotype (%): 16%
  Population Mitotic Cells (%): 93%
  Population Normal (%): 96%
  Population Pyknosed Nuclei (%): 7%
  Population Tubulin-Different-Phenotype (%): 25%
  Total Cell Count: 1448
[5]
  Population Apoptotic (%): 55%
  Population Fragmented Nuclei (%): 34%
  Population Healthy Nuclei (%): 26%
  Population Hoechst High Intensity Objects (%): 14%
  Population Membrane Permeable-Phenotype (%): 18%
  Population Mitochondria Different-Phenotype (%): 12%
  Population Mitotic Cells (%): 44%
  Population Normal (%): 85%
  Population Pyknosed Nuclei (%): 39%
  Population Tubulin-Different-Phenotype (%): 52%
  Total Cell Count: 683
[6]
  Population Apoptotic (%): 28%
  Population Fragmented Nuclei (%): 6%
  Population Healthy Nuclei (%): 63%
  Population Hoechst High Intensity Objects (%): 10%
  Population Membrane Permeable-Phenotype (%): 6%
  Population Mitochondria Different-Phenotype (%): 63%
  Population Mitotic Cells (%): 71%
  Population Normal (%): 89%
  Population Pyknosed Nuclei (%): 29%
  Population Tubulin-Different-Phenotype (%): 97%
  Total Cell Count: 914
[7]
  Population Apoptotic (%): 26%
  Population Fragmented Nuclei (%): 18%
  Population Healthy Nuclei (%): 64%
  Population Hoechst High Intensity Objects (%): 12%
  Population Membrane Permeable-Phenotype (%): 10%
  Population Mitochondria Different-Phenotype (%): 12%
  Population Mitotic Cells (%): 73%
  Population Normal (%): 87%
  Population Pyknosed Nuclei (%): 17%
  Population Tubulin-Different-Phenotype (%): 30%
  Total Cell Count: 470
[8]
  Population Apoptotic (%): 4%
  Population Fragmented Nuclei (%): 20%
  Population Healthy Nuclei (%): 76%
  Population Hoechst High Intensity Objects (%): 4%
  Population Membrane Permeable-Phenotype (%): 7%
  Population Mitochondria Different-Phenotype (%): 2%
  Population Mitotic Cells (%): 95%
  Population Normal (%): 95%
  Population Pyknosed Nuclei (%): 3%
  Population Tubulin-Different-Phenotype (%): 19%
  Total Cell Count: 2375
